Columns and labels:
[1] = species: Mus musculus; test: animal or person; format: functional; conditions: 0.5 h, read-out: MED
[2] = species: Mus musculus; format: functional
[3] = tested on: Mus musculus; test: The compound was tested for Ataxia(ATAX) by the inverted screen test after (ip) administration at 120 min; format: functional; conditions: 2 h
[4] = species: Mus musculus; test: Protective activity against Maximal Electroshock seizures(MES) in mice was determined at 90 min; format: functional; conditions: 1.5 h
[5] = species: Mus musculus; test: Protective activity against Maximal Electroshock seizures(MES) at 60 min was determined; format: functional; conditions: 1 h
[6] = tested on: Mus musculus; test: The compound was tested for Ataxia(ATAX) by the inverted screen test, after intraperitoneal administration at 120 min; format: functional; conditions: ip, 2 h
[7] = species: Mus musculus; test: Protective activity was determined against Maximal Electroshock seizures(MES) in mouse at 120 min; format: functional; conditions: 2 h
Procedure, shortened: (§1)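 Male Swiss-Webster mice (25–32 g, fed) were dosed orally, with the compound in water or in a 0.2% (hydroxymethyl)cellulose suspension and doses calculated as free base. Absence of tonic hind-limb extension counted as protection. Ten mice per dose were used, giving an ED50 with 95% confidence interval.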

[8] = tested on: Mus musculus; test: The compound was tested for Ataxia(ATAX) by the inverted screen test, after oral administration in mouse at 120 min; format: functional; conditions: 2 h
Procedure, shortened: (§2)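 Mice were dosed orally, with doses calculated as free base. They were placed on an inverted square of wire mesh, and falling off was scored as impairment. Ten mice per dose were tested at the stated time, giving an ED50 with 95% confidence interval.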

[9] = species: Rattus norvegicus; test: Protective activity was determined against Maximal Electroshock seizures(MES) in rat at 30 min; format: functional; conditions: 0.5 h
Procedure, shortened: (§3)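 Rats were dosed orally and tested against maximal electroshock, with the test time after dosing given per line. Doses were calculated as free base. ED50 is reported with 95% confidence interval.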

[10] = tested on: Rattus norvegicus; test: The compound was tested for Ataxia(ATAX) by the inverted screen test, after oral administration in rat at 240 min; conditions: 4 h
[11] = tested on: Mus musculus; test: The compound was tested for Ataxia(ATAX) by the inverted screen test, after intraperitoneal administration at 120 min in mice; format: functional; conditions: ip, 2 h
[12] = species: Rattus norvegicus; test: Protective activity was determined against Maximal Electroshock seizures(MES) in rat at 60 min; format: functional; conditions: 1 h
Procedure, shortened: as §3

[13] = tested on: Mus musculus; test: The compound was tested for Ataxia(ATAX) by the inverted screen test, after oral administration in mouse at 60 min; format: functional; conditions: 1 h
Procedure, shortened: as §2

[14] = species: Mus musculus; test: The compound was tested for protective activity against Maximal Electroshock seizures(MES) at 60 min in mice; format: functional; conditions: 1 h
[15] = species: Mus musculus; test: Protective activity was determined against Maximal Electroshock seizures(MES) in mouse at 30 min; format: functional; conditions: 0.5 h
Procedure, shortened: as §1

Compound | minimal effective dose [1] [mg/kg] | MAD [2] [mg/kg] | further results
Cc1cccc(C)c1NC(=O)Nc1ccc([N+](=O)[O-])cc1 | > 300 | >300 | 
O=C(Nc1ccncc1)Nc1ccc(I)cc1 | > 300 | >300 | 
Cc1cccc(C)c1NC(=O)Nc1ccccn1 | 300 | >300 | 
Cc1cccc(C)c1NC(=O)Nc1ccncc1 | 30 | 100 | ED50 [3]: 138 mg/kg; ED50 [4]: 21 mg/kg
Cc1ccc(NC(=O)Nc2ccncc2)cc1 | > 300 | 100 | 
Cc1cc(C)c(NC(=O)Nc2ccncc2)c(Cl)c1 | 100 | >300 | 
O=C(Nc1ccccn1)Nc1c(Cl)cccc1Cl | > 300 | 100 | 
Cc1cccc(C)c1NC(=O)N1CCN(C)CC1 | 100 | 300 | 
O=C(Nc1ccncc1)Nc1cccc(C(F)(F)F)c1 | > 300 | >300 | 
O=C(Nc1ccncc1)Nc1c(Cl)cccc1Cl | 100 | >300 | ED50 [5]: 30 mg/kg; ED50 [6]: 293 mg/kg
O=C1NC(=O)C(c2ccccc2)(c2ccccc2)N1 [PHENYTOIN] |  |  | ED50 [7]: 8.3 mg/kg; ED50 [8]: 78 mg/kg; ED50 [9]: 30 mg/kg; ED50 [10]: > 300 mg/kg
Cc1cccc(Cl)c1NC(=O)Nc1ccncc1 | 30 | 300 | ED50 [11]: 251 mg/kg; ED50 [12]: 9.2 mg/kg; ED50 [13]: 210 mg/kg; ED50 [14]: 46 mg/kg; ED50 [15]: 14 mg/kg; ED50 [10]: 408 mg/kg
CCc1cccc(CC)c1NC(=O)Nc1ccncc1 | 30 | 100 | 
O=C(Nc1ccncc1)Nc1ccccc1Cl | 100 | >300 | 
O=C(Nc1ccncc1)Nc1c(Cl)cc(Cl)cc1Cl | 300 | 300 | 
COc1cc(C)c(NC(=O)Nc2ccncc2)c(C)c1 | > 300 | >300 | 
Cc1cccc(Cl)c1NC(=O)Nc1ccccn1 | 100 | >300 | 
CC(C)NC(=O)Nc1ccncc1 | 300 | 300 | 
Cc1ccc(NC(=O)Nc2ccncc2)c(C)c1 | > 300 | >300 | 

Compound | minimal effective dose [1] [mg/kg] | MAD [2] [mg/kg] | further results
Nc1ccc(NC(=O)Nc2ccncc2)cc1 | > 300 | 300 | 
O=C(Nc1ccncc1)Nc1c(Cl)cccc1C(F)(F)F | 100 | 300 | 
Cc1cccc(Cl)c1NC(N)=O | 100 | 300 | 
Cc1cccc(Cl)c1NC(=O)Nc1c(C)cccc1Cl | > 300 | >300 | 
O=C(Nc1ccncc1)Nc1ccccc1F | 100 | 100 | 
Cc1cccc(Cl)c1NC(=O)Nc1cccnc1 | 100 | 300 | 
N#Cc1ccccc1NC(=O)Nc1ccncc1 | > 300 | 100 | 
Cc1cc(NC(=O)Nc2c(C)cccc2Cl)ccn1 | 30 | 100 | 
CC(C)c1ccc(NC(=O)Nc2ccncc2)cc1 | > 300 | >300 | 
Cc1cccc(C)c1NC(=O)Nc1cccnc1 | 100 | 300 | 
O=C(Nc1ccncc1)Nc1ccc(Oc2ccccc2)cc1 | > 300 | >300 | 
O=C(Nc1ccncc1)Nc1ccccc1C(F)(F)F | 100 | 300 | 
O=C(Nc1ccncc1)Nc1ccc(F)cc1 | 300 | 300 | 
O=C(Nc1ccncc1)Nc1ccccc1OCc1ccccc1 | > 300 | 30 | 
O=C(Nc1ccncc1)Nc1ccc(Cl)cc1Cl | > 300 | >300 | 
O=C(Nc1ccncc1)Nc1ccc(Cl)cc1 | > 300 | >300 | 
Cc1c(Cl)cccc1NC(=O)Nc1ccncc1 | > 300 | >300 | 
O=C(Nc1ccncc1)Nc1ccccc1Br | 100 | >300 | 
CC(C)c1cccc(C(C)C)c1NC(=O)Nc1ccncc1 | > 300 | >300 | 

Compound | minimal effective dose [1] [mg/kg] | MAD [2] [mg/kg] | further results
Cc1cccc(NC(=O)Nc2ccncc2)c1 | > 300 | >300 | 
Cc1cccc(Cl)c1NC(=O)NCc1ccncc1 | > 300 | >300 | 
Cc1ccccc1NC(=O)Nc1ccncc1 | 100 | >300 | 
O=C(Nc1ccncc1)Nc1cccc([N+](=O)[O-])c1 | > 300 | >300 | 
CN(C)c1ccccc1NC(=O)Nc1ccncc1 | 100 | 100 | 
O=C(Nc1ccccc1)Nc1ccncc1 | 100 | 300 | 
CCOC(=O)c1ccc(NC(=O)Nc2ccncc2)cc1 | > 300 | >300 | 
COc1ccccc1NC(=O)Nc1ccncc1 | 100 | >300 | 
O=C(Nc1ccncc1)Nc1ccccc1[N+](=O)[O-] | 300 | >300 | 
CC(C)c1ccccc1NC(=O)Nc1ccncc1 | 100 | 300 | 
O=C(Nc1cccnc1)Nc1c(Cl)cccc1Cl | > 300 | 300 | 
O=C(Nc1ccncc1)Nc1ccccc1C(=O)O | > 300 | >300 | 
O=C(Nc1ccncc1)Nc1ccc([N+](=O)[O-])cc1 | > 300 | >300 | 
O=C(Nc1ccncc1)Nc1ccccc1O | > 300 | >300 | 
CC(=O)c1ccc(NC(=O)Nc2ccncc2)cc1 | > 300 | >300 | 
Cc1cc(C)c(NC(=O)Nc2ccncc2)c(C)c1 | 30 | 300 | 
Nc1ccccc1NC(=O)Nc1ccncc1 | > 300 | >300 | 
O=C(Nc1ccncc1)Nc1c(Cl)cccc1CO | > 300 | 300 | 
CCOC(=O)c1ccccc1NC(=O)Nc1ccncc1 | 300 | >300 | 

From ChEMBL document CHEMBL1124707, “N-phenyl-N'-pyridinylureas as anticonvulsant agents” (1990)
